Source: publication PMC8237268 (Journal of Medicinal Chemistry, 2021)

Assays:
Assay type in all cases: binding
p65_45/14-3-3σΔC complex = p65_45/14-3-3σΔC complex (Homo sapiens, UniProt P31947+Q04206, E49R); experiment: X-ray crystal soaking of fragments into p65_45/14-3-3σΔC crystals; conditions: soak 10 mM compound, 7 days; imine bond to Lys122 of 14-3-3
How it was run: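 His-tag-free 14-3-3σΔC (12 mg/mL) was complexed overnight 1:2 with N-acetyl, C-amide p65 pSer45 peptide in 20 mM HEPES pH 7.5, 2 mM MgCl2, 2 mM β-mercaptoethanol. Crystals grew in hanging drops (95 mM HEPES pH 7.5, 27–28% PEG400, 190 mM CaCl2, 5% glycerol). Test compound from DMSO stock was added to final 10 mM (≤1% DMSO) for 7 days. Crystals were flash-frozen; binding was judged from 2Fo-Fc density.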

p65_45/14-3-3γ [1] = target: T1, p65_45/14-3-3γ (Homo sapiens, UniProt P61981+Q04206); experiment: Fluorescence anisotropy; conditions: 50 μM 14-3-3γ, 100 nM p65_45
p65_45/14-3-3γ [2] = target: T1, p65_45/14-3-3γ; experiment: Fluorescence anisotropy; conditions: fold-change of apparent KD in comparison to a DMSO control, 1 mM fragment
ERα-peptide/14-3-3γ = target: T2, ERα-peptide/14-3-3γ (Homo sapiens, UniProt P61981); experiment: FA compound titration, selectivity: ERα-peptide and 14-3-3γ; conditions: 0.1 μM 14-3-3γ, 10 nM peptide
T2 sequence (P61981 1-247): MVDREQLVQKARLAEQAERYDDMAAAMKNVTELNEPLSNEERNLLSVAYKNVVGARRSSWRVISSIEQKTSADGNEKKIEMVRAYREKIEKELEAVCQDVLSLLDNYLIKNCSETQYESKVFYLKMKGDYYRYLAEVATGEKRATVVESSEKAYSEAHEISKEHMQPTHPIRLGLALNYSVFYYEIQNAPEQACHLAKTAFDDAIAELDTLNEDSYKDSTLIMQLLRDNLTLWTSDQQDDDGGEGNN

TAZ-peptide/14-3-3γ = target: T3, TAZ-peptide/14-3-3γ (Homo sapiens, UniProt P61981); experiment: FA compound titration, selectivity: TAZ-peptide and 14-3-3γ; conditions: 0.1 μM 14-3-3γ, 10 nM peptide
T3 sequence (P61981 1-247): T2 sequence (P61981 1-247)

p53-peptide/14-3-3γ = target: T4, p53-peptide/14-3-3γ (Homo sapiens, UniProt P61981); experiment: FA compound titration, selectivity: p53-peptide and 14-3-3γ; conditions: 0.3 μM 14-3-3γ, 10 nM peptide
T4 sequence (P61981 1-247): T2 sequence (P61981 1-247)

p65_45/14-3-3σΔC complex, sequence (P31947 1-231, other chains not shown): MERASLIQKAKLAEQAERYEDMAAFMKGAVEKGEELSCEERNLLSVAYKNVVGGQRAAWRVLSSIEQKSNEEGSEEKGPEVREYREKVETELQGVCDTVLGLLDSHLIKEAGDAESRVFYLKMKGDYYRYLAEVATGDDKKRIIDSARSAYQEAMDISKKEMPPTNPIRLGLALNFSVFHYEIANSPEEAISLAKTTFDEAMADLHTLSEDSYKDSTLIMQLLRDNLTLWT

Row | SMILES | binding of the fragment in X-ray crystal soaking experiments (p65_45/14-3-3σΔC complex) | ternary complex formation in FA compound titration (in words) (p65_45/14-3-3γ [1]) | further results
1 | O=Cc1ccc(-n2ccnc2Br)nc1 [16d] | detected in the electron density map | induced an increase in anisotropy | –
2 | O=Cc1ccc(S(=O)(=O)N2CCC(N3CCCC3)CC2)cc1 [23m] | – | – | SF (stabilization factor) (p65_45/14-3-3γ [2]): 4.5 fold
3 | O=Cc1ccc(S(=O)(=O)N2CCNc3ccccc32)cc1 [24j] | – | – | ternary complex formation with ERα (ERα-peptide/14-3-3γ): no ternary complex formation was detected; ternary complex formation with TAZ (TAZ-peptide/14-3-3γ): no ternary complex formation was detected; ternary complex formation with p53 (p53-peptide/14-3-3γ): no ternary complex formation was detected

Now from value to compound, other results behind:

Row | binding of the fragment in X-ray crystal soaking experiments (p65_45/14-3-3σΔC complex) | SMILES | ternary complex formation in FA compound titration (in words) (p65_45/14-3-3γ [1]) | further results
4 | bound to Lys122 | O=Cc1ccc([N+](=O)[O-])c(OC(=O)C2CCC2)c1 [10a] | – | –
5 | significant electron density coverage | COC1CCCN(c2cc(C=O)ccc2[N+](=O)[O-])C1 (stereo not shown) [13e] | did not elicit significant ternary complex formation | –
6 | significant electron density coverage | O=Cc1ccc([N+](=O)[O-])c(N2CCC(O)CC2)c1 [13f] | did not elicit significant ternary complex formation | –
7 | significant electron density coverage | O=Cc1ccc([N+](=O)[O-])c(N2CCCC(O)C2)c1 (stereo not shown) [13l] | did not elicit significant ternary complex formation | –
